Key:
L1210 [1] = assay: Compound was tested for its cytotoxic activity against murine leukemia L1210 cells in mice after intraperitoneal treatment, expressed as LD0 (highest nonlethal dose).; type: functional, Mus musculus
Method in brief: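 Highest nonlethal dose (LD0) found for each drug after a single intraperitoneal injection into DBA/2 or Swiss mice.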

[2] = target: Myeloperoxidase (Homo sapiens) (UniProt P05164); assay: The effect on NADH oxidation in the presence of MPO-H2O2.
[3] = target: Myeloperoxidase (Homo sapiens) (UniProt P05164); assay: The effect on oxygen consumed in the presence of MPO-H2O2.
L1210 [4] = assay: Compound was tested for its antitumor activity against murine leukemia L1210 cells in vitro, expressed as ID50; type: functional; settings: Mus musculus, read-out: ID50 (the source's name)
Method in brief: (§1)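 L1210 murine leukemia cells were grown in culture with drug for 48 h. ID50 is the drug concentration that cuts the rate of cell multiplication by 50% compared with untreated controls.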

Mus musculus [5] = assay: Increase in life span over controls (10e5 cells) in mice after intraperitoneal treatment of the compound.; type: functional; set-up: concentration or dose not given beside the values
Method in brief: (§2)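 DBA/2 mice were inoculated with 10⁵ L1210 leukemia cells and given a single intraperitoneal injection of drug. Survival was compared with untreated controls as increase in life span, ILS = [(T − C)/C] × 100. An antitumor effect was counted significant at ILS ≥ 25%.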

Mus musculus [6] = assay: Increase in life span over control (10e5 cells) in mice after intraperitoneal treatment of the compound.; type: functional; method in brief: as §2
[7] = target: Myeloperoxidase (Homo sapiens) (UniProt P05164); assay: The effect on oxygen uptake in the presence of MPO-H2O2 at pH 8.3
[8] = target: Myeloperoxidase (Homo sapiens) (UniProt P05164); assay: The effect on oxygen uptake in the presence of MPO-H2O2 without the compound at pH 6.8
[9] = target: Myeloperoxidase (Homo sapiens) (UniProt P05164); assay: The effect on NADH oxidation in the presence of MPO-H2O2 without compound at pH 7.8
[10] = target: Myeloperoxidase (Homo sapiens) (UniProt P05164); assay: The effect on NADH oxidation in the presence of MPO-H2O2 at pH 7.8
[11] = target: Myeloperoxidase (Homo sapiens) (UniProt P05164); assay: The effect on NADH oxidation in the presence of MPO-H2O2 without the compound at pH 6.0
[12] = target: Myeloperoxidase (Homo sapiens) (UniProt P05164); assay: The effect on NADH oxidation in the presence of MPO-H2O2 at pH 6.0
[13] = target: Myeloperoxidase (Homo sapiens) (UniProt P05164); assay: The effect on NADH oxidation in the presence of MPO-H2O2 without compound at pH 7.4
[14] = target: Myeloperoxidase (Homo sapiens) (UniProt P05164); assay: The effect on oxygen uptake in the presence of MPO-H2O2 at pH 6.0
[15] = target: Myeloperoxidase (Homo sapiens) (UniProt P05164); assay: The effect on NADH oxidation in the presence of MPO-H2O2.; remark: listed apart in the source
[16] = target: Myeloperoxidase (Homo sapiens) (UniProt P05164); assay: The effect on oxygen uptake in the presence of MPO-H2O2 without the compound at pH 6.0
[17] = target: Myeloperoxidase (Homo sapiens) (UniProt P05164); assay: The effect on NADH oxidation in the presence of MPO-H2O2 without the compound at pH 8.3
[18] = target: Myeloperoxidase (Homo sapiens) (UniProt P05164); assay: The effect on NADH oxidation in the presence of MPO-H2O2 at pH 6.8
[19] = target: Myeloperoxidase (Homo sapiens) (UniProt P05164); assay: The effect on NADH oxidation in the presence of MPO-H2O2 at pH 7.4
[20] = target: Myeloperoxidase (Homo sapiens) (UniProt P05164); assay: The effect on NADH oxidation in the presence of MPO-H2O2 at pH 8.3
[21] = target: Myeloperoxidase (Homo sapiens) (UniProt P05164); assay: The effect on oxygen uptake in the presence of MPO-H2O2 at pH 6.8
[22] = target: Myeloperoxidase (Homo sapiens) (UniProt P05164); assay: The effect on oxygen uptake in the presence of MPO-H2O2 without the compound at pH 8.3
[23] = target: Myeloperoxidase (Homo sapiens) (UniProt P05164); assay: The effect on oxygen uptake in the presence of MPO-H2O2 without the compound at pH 7.8
[24] = target: Myeloperoxidase (Homo sapiens) (UniProt P05164); assay: The effect on NADH oxidation in the presence of MPO-H2O2 without the compound
[25] = target: Myeloperoxidase (Homo sapiens) (UniProt P05164); assay: The effect on oxygen uptake in the presence of MPO-H2O2 at pH 7.4
[26] = target: Myeloperoxidase (Homo sapiens) (UniProt P05164); assay: The effect on oxygen uptake in the presence of MPO-H2O2 at pH 7.8
[27] = target: Myeloperoxidase (Homo sapiens) (UniProt P05164); assay: The effect on oxygen uptake in the presence of MPO-H2O2 without the compound at pH 7.4
[28] = target: Myeloperoxidase (Homo sapiens) (UniProt P05164); assay: he effect on oxygen consumed in the presence of MPO-H2O2.
L1210 [29] = assay: The compound is tested for its cytotoxic activity against murine leukemia L1210 cells in mice after intraperitoneal treatment, expressed as LD0 (highest nonlethal dose).; type: functional, Mus musculus
L1210 [30] = assay: The compound is tested for its antitumor activity against murine leukemia L1210 cells in vitro, expressed as ID50; type: functional; settings: Mus musculus, read-out: ID50 (the source's name); method in brief: as §1

SMILES: Cc1c2cc[n+](C)cc2c(C)c2c1[nH]c1ccc(O)cc12 [ELLIPTINIUM]
- LD0 (L1210 [1]): 5 mg/kg
- NADH oxidized [2]: 12.2 nM/min
- Oxygen consumed [3]: 0 nM/min
- IC50 (L1210 [4]): 0.05 µM
- ILS (Mus musculus [5]): 62%

SMILES: Cc1c2c[n+](C)ccc2c(C)c2c1c1cc(O)ccc1n2C
- LD0 (L1210 [1]): 15 mg/kg
- NADH oxidized [2]: 16.15 nM/min
- ILS (Mus musculus [6]): 78%
- Oxygen consumed [3]: 7.7 nM/min
- IC50 (L1210 [4]): 0.041 µM

SMILES: Cc1c2ccncc2c(C)c2c1[nH]c1ccc(O)cc12
- LD0 (L1210 [1]): 50 mg/kg
- NADH oxidized [2]: 10.5 nM/min
- Oxygen uptake [7]: 0 nM/min
- Oxygen uptake [8]: 0.28 nM/min
- NADH oxidation [9]: 0 nM/min
- NADH oxidation [10]: 7.2 nM/min
- NADH oxidized [11]: 1.2 nM/min
- NADH oxidation [12]: 5.5 nM/min
- NADH oxidation [13]: 0 nM/min
- Oxygen uptake [14]: 0 nM/min
- Oxygen consumed [15]: 0 nM/min
- Oxygen uptake [16]: 0.52 nM/min
- NADH oxidation [17]: 0 nM/min
- NADH oxidation [18]: 7.8 nM/min
- NADH oxidation [19]: 10.2 nM/min
- NADH oxidation [20]: 6.5 nM/min
- Oxygen uptake [21]: 0 nM/min
- IC50 (L1210 [4]): 0.015 µM
- Oxygen uptake [22]: 0 nM/min
- ILS (Mus musculus [5]): 53%
- Oxygen uptake [23]: 0 nM/min
- NADH oxidation [24]: 0.5 nM/min
- Oxygen uptake [25]: 0 nM/min
- Oxygen uptake [26]: 0 nM/min
- Oxygen uptake [27]: 0 nM/min

SMILES: Cc1c2ccncc2c(C)c2c1[nH]c1ccccc12 [ELLIPTECINE]
- LD0 (L1210 [1]): 50 mg/kg
- NADH oxidized [2]: 0 nM/min
- Oxygen consumed [3]: 0 nM/min
- IC50 (L1210 [4]): 0.99 µM
- ILS (Mus musculus [5]): 68%

SMILES: Cc1c2cc[n+](C)cc2c(C)c2c1[nH]c1ccccc12
- LD0 (L1210 [1]): 12.5 mg/kg
- NADH oxidized [2]: 0 nM/min
- Oxygen consumed [28]: 0 nM/min
- IC50 (L1210 [4]): 1.68 µM
- ILS (Mus musculus [5]): 18%

SMILES: COc1ccc2[nH]c3c(C)c4ccncc4c(C)c3c2c1
- NADH oxidized [2]: 0.22 nM/min
- LD0 (L1210 [29]): 70 mg/kg
- Oxygen consumed [3]: 0 nM/min
- ILS (Mus musculus [5]): 70%
- IC50 (L1210 [30]): 0.6 µM

Reference: ChEMBL document CHEMBL1121796, “Bioactivation of the antitumor drugs 9-hydroxyellipticine and derivatives by a peroxidase-hydrogen peroxide system” (1981)
